{"source": "ChEMBL document CHEMBL1141377", "about": "(J Nat Prod, 2007)", "note": "pIC50: −log10 of the molar value. Calls of active or inactive are those of the source. No cut-off for these calls is given here."}
{"biological_target": "20S proteasome", "assay": "Inhibition of human 20S proteasome", "type": "subcellular", "conditions": "not given"}
{"compound": "CCCCCC[C@H]1C(=O)N[C@](C(=O)SC[C@H](NC(C)=O)C(=O)OC)([C@@H](O)[C@@H]2C=CCCC2)[C@@]1(C)O", "note": "[CINNABARAMIDE G]", "pIC50": 9.22}
{"compound": "CCCCCC(O)[C@H]1C(=O)N[C@@]2([C@@H](O)[C@@H]3C=CCCC3)C(=O)O[C@@]12C", "note": "(stereo partly specified) [CINNABARAMIDE B]", "pIC50": 6.61}
{"compound": "CCCCCC[C@H]1C(=O)N[C@](C(=O)O)([C@@H](O)[C@@H]2C=CCCC2)[C@@]1(C)O", "note": "[CINNABARAMIDE E]", "pIC50": 6.87}
{"compound": "CCCCCC[C@H]1C(=O)N[C@@]2([C@@H](O)[C@@H]3C=CCCC3)C(=O)O[C@@]12C", "note": "[CINNABARAMIDE A]", "pIC50": 9.00}
{"compound": "CCCCCC[C@H]1C(=O)N[C@@]2(C[C@@H]3C=CCCC3)C(=O)O[C@@]12C", "note": "[CINNABARAMIDE C]", "pIC50": 7.92}
{"compound": "CCCCCC[C@H]1C(=O)N[C@](C(=O)SC[C@H](NC(C)=O)C(=O)O)([C@@H](O)[C@@H]2C=CCCC2)[C@@]1(C)O", "note": "[CINNABARAMIDE F]", "pIC50": 8.22}
{"compound": "CCCCCC(O)[C@H]1C(=O)N[C@](C(=O)O)([C@@H](O)[C@@H]2C=CCCC2)[C@@]1(C)O", "note": "(stereo partly specified) [CINNABARAMIDE D]", "pIC50": 7.00}
{"species_on_record": "Homo sapiens", "assay": "Inhibition of chymotrypsin up to 100 uM", "conditions": "not given"}
{"compound": "CCCCCC[C@H]1C(=O)N[C@](C(=O)SC[C@H](NC(C)=O)C(=O)OC)([C@@H](O)[C@@H]2C=CCCC2)[C@@]1(C)O", "note": "[CINNABARAMIDE G]", "Activity": "inactive"}
{"compound": "CCCCCC(O)[C@H]1C(=O)N[C@@]2([C@@H](O)[C@@H]3C=CCCC3)C(=O)O[C@@]12C", "note": "(stereo partly specified) [CINNABARAMIDE B]", "Activity": "inactive"}
{"compound": "CCCCCC[C@H]1C(=O)N[C@](C(=O)O)([C@@H](O)[C@@H]2C=CCCC2)[C@@]1(C)O", "note": "[CINNABARAMIDE E]", "Activity": "inactive"}
{"compound": "CCCCCC[C@H]1C(=O)N[C@@]2([C@@H](O)[C@@H]3C=CCCC3)C(=O)O[C@@]12C", "note": "[CINNABARAMIDE A]", "Activity": "inactive"}
{"compound": "CCCCCC[C@H]1C(=O)N[C@@]2(C[C@@H]3C=CCCC3)C(=O)O[C@@]12C", "note": "[CINNABARAMIDE C]", "Activity": "inactive"}
{"compound": "CCCCCC[C@H]1C(=O)N[C@](C(=O)SC[C@H](NC(C)=O)C(=O)O)([C@@H](O)[C@@H]2C=CCCC2)[C@@]1(C)O", "note": "[CINNABARAMIDE F]", "Activity": "inactive"}
{"compound": "CCCCCC(O)[C@H]1C(=O)N[C@](C(=O)O)([C@@H](O)[C@@H]2C=CCCC2)[C@@]1(C)O", "note": "(stereo partly specified) [CINNABARAMIDE D]", "Activity": "inactive"}
{"system": "PBMC", "assay": "Inhibition of LPS-induced TNFalpha production in human PBMC", "type": "functional, cell-based", "conditions": "not given", "procedure,_shortened": "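Human PBMC isolated from heparinized healthy-donor blood on 80% Percoll, washed twice in PBS, in RPMI1640 with 10% heat-inactivated FCS. Cells preincubated 1 h with compound or DMSO (final 0.1%), then stimulated with LPS (1 μg/mL). After overnight culture, supernatant TNF-α measured. IC50 reported.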"}
{"compound": "CCCCCC[C@H]1C(=O)N[C@@]2([C@@H](O)[C@@H]3C=CCCC3)C(=O)O[C@@]12C", "note": "[CINNABARAMIDE A]", "pIC50": 6.30}
{"system": "MDA-MB-231", "assay": "Cytotoxicity against human MDA-MB-231 cell line", "type": "functional, cell-based", "conditions": "not given"}
{"compound": "CCCCCC[C@H]1C(=O)N[C@@]2([C@@H](O)[C@@H]3C=CCCC3)C(=O)O[C@@]12C", "note": "[CINNABARAMIDE A]", "pIC50": 6.00}
{"biological_target": "Trypsin (Homo sapiens) (UniProt P07477+P07478+P35030)", "assay": "Inhibition of trypsin up to 100 uM", "type": "protein assay", "conditions": "not given"}
{"compound": "CCCCCC[C@H]1C(=O)N[C@](C(=O)SC[C@H](NC(C)=O)C(=O)OC)([C@@H](O)[C@@H]2C=CCCC2)[C@@]1(C)O", "note": "[CINNABARAMIDE G]", "Activity": "inactive"}
{"compound": "CCCCCC(O)[C@H]1C(=O)N[C@@]2([C@@H](O)[C@@H]3C=CCCC3)C(=O)O[C@@]12C", "note": "(stereo partly specified) [CINNABARAMIDE B]", "Activity": "inactive"}
{"compound": "CCCCCC[C@H]1C(=O)N[C@](C(=O)O)([C@@H](O)[C@@H]2C=CCCC2)[C@@]1(C)O", "note": "[CINNABARAMIDE E]", "Activity": "inactive"}
{"compound": "CCCCCC[C@H]1C(=O)N[C@@]2([C@@H](O)[C@@H]3C=CCCC3)C(=O)O[C@@]12C", "note": "[CINNABARAMIDE A]", "Activity": "inactive"}
{"compound": "CCCCCC[C@H]1C(=O)N[C@@]2(C[C@@H]3C=CCCC3)C(=O)O[C@@]12C", "note": "[CINNABARAMIDE C]", "Activity": "inactive"}
{"compound": "CCCCCC[C@H]1C(=O)N[C@](C(=O)SC[C@H](NC(C)=O)C(=O)O)([C@@H](O)[C@@H]2C=CCCC2)[C@@]1(C)O", "note": "[CINNABARAMIDE F]", "Activity": "inactive"}
{"compound": "CCCCCC(O)[C@H]1C(=O)N[C@](C(=O)O)([C@@H](O)[C@@H]2C=CCCC2)[C@@]1(C)O", "note": "(stereo partly specified) [CINNABARAMIDE D]", "Activity": "inactive"}
{"system": "NCI-H460", "assay": "Cytotoxicity against human H460 cell line", "type": "functional, cell-based", "conditions": "not given"}
{"compound": "CCCCCC[C@H]1C(=O)N[C@@]2([C@@H](O)[C@@H]3C=CCCC3)C(=O)O[C@@]12C", "note": "[CINNABARAMIDE A]", "pIC50": 6.00}
{"system": "HCT-116", "assay": "Cytotoxicity against human HCT116 cell line", "type": "cell-based", "conditions": "not given", "units": {"Activity": "nM"}}
{"compound": "CCCCCC[C@H]1C(=O)N[C@@]2([C@@H](O)[C@@H]3C=CCCC3)C(=O)O[C@@]12C", "note": "[CINNABARAMIDE A]", "Activity": 10}
{"system": "not listed separately", "assay": "Stability in neutral pH after 48 hrs", "type": "physicochemical", "conditions": "read-out: Stability", "units": {"remaining at 48 h": "%"}}
{"compound": "CCCCCC[C@H]1C(=O)N[C@](C(=O)SC[C@H](NC(C)=O)C(=O)OC)([C@@H](O)[C@@H]2C=CCCC2)[C@@]1(C)O", "note": "[CINNABARAMIDE G]", "remaining at 48 h": 90}
{"compound": "CCCCCC[C@H]1C(=O)N[C@](C(=O)SC[C@H](NC(C)=O)C(=O)O)([C@@H](O)[C@@H]2C=CCCC2)[C@@]1(C)O", "note": "[CINNABARAMIDE F]", "remaining at 48 h": "> 90"}
{"system": "not listed separately", "assay": "Stability in neutral pH after 24 hrs", "type": "physicochemical", "conditions": "read-out: Stability", "procedure,_shortened": "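Compound solutions in 20% MeOH incubated in horse serum or water at pH 7 for 24 h. Recovery estimated by HPLC.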", "units": {"remaining at 24 h": "%"}}
{"compound": "CCCCCC(O)[C@H]1C(=O)N[C@@]2([C@@H](O)[C@@H]3C=CCCC3)C(=O)O[C@@]12C", "note": "(stereo partly specified) [CINNABARAMIDE B]", "remaining at 24 h": 50}
{"compound": "CCCCCC[C@H]1C(=O)N[C@@]2([C@@H](O)[C@@H]3C=CCCC3)C(=O)O[C@@]12C", "note": "[CINNABARAMIDE A]", "remaining at 24 h": 50}
{"compound": "CCCCCC[C@H]1C(=O)N[C@@]2(C[C@@H]3C=CCCC3)C(=O)O[C@@]12C", "note": "[CINNABARAMIDE C]", "remaining at 24 h": 50}
{"system": "not listed separately", "assay": "Stability in alkaline pH after 48 hrs", "type": "physicochemical", "conditions": "read-out: Stability", "units": {"remaining at 48 h": "%"}}
{"compound": "CCCCCC[C@H]1C(=O)N[C@](C(=O)SC[C@H](NC(C)=O)C(=O)OC)([C@@H](O)[C@@H]2C=CCCC2)[C@@]1(C)O", "note": "[CINNABARAMIDE G]", "remaining at 48 h": 45}
